Laboratory results published in ChEMBL document CHEMBL1140211, “The role of molecular modeling in the design of analogues of the fungicidal natural products crocacins A and D” (Bioorg Med Chem, 2008).
The source made the active and inactive calls. No cut-off for these calls is given here.

Legend:
Puccinia triticina = assay: Inhibition of Puccinia triticina cytochrome bc1 complex inoculated in wheat plant assessed as lowest drug concentration required to control 100% disease applied to leaf 1 hr prior inoculation measured after 6 to 9 days
Outline: (§1)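 Spray solutions were made up in reverse osmosis water immediately before use, with Tween 20 at 0.05% by volume final to improve deposit retention. Concentrations tested were 100, 50, 25, 10, 5 and 1 ppm. The breakpoint is the lowest of these six concentrations giving 100% disease control, converted to molar units. Azoxystrobin served as the standard.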

[1] = tested on: Mycosphaerella graminicola; assay: Inhibition of Mycosphaerella graminicola cytochrome bc1 complex inoculated in wheat plant assessed as lowest drug concentration required to control 100% disease applied to leaf 1 hr prior inoculation measured after 6 to 9 days; outline: as §1
[2] = tested on: Blumeria graminis f. sp. tritici; assay: Inhibition of Blumeria graminis f. sp. Tritici cytochrome bc1 complex inoculated in wheat plant assessed as lowest drug concentration required to control 100% disease applied to leaf 1 hr prior inoculation measured after 6 to 9 days; outline: as §1
Phytophthora infestans = assay: Inhibition of Phytophthora infestans cytochrome bc1 complex inoculated in tomato plant assessed as lowest drug concentration required to control 100% disease applied to leaf 1 hr prior inoculation measured after 6 to 9 days; outline: as §1
[3] = (§2) Inhibition of cytochrome bc1 complex in bovine heart mitochondria by NADH oxidase assay; set-up: species or system Bos taurus
Outline: (§3)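 Microtitre-plate assay with beef heart mitochondria at a final 68.8 μg/ml in pH 8.0 phosphate buffer. Compounds were diluted in DMSO (2% final) from a top final concentration of 20 ppm. Plates were preincubated 15 min at room temperature, then NADH was added in pH 8.0 phosphate buffer to a final 200 ppm.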

Plasmopara viticola = assay: Inhibition of Plasmopara viticola cytochrome bc1 complex inoculated in vine plant assessed as lowest drug concentration required to control 100% disease applied to leaf 1 hr prior inoculation measured after 6 to 9 days; outline: as §1
Bos taurus = organism: Bos taurus; assay: as §2; outline: as §3

SMILES: COC(=O)CNC(=O)/C=C\C/C=C\NC(=O)/C=C(C)/C=C/[C@H](C)[C@H](OC)[C@H](C)[C@H](/C=C/c1ccccc1)OC [CROCACIN A]
- Activity (Puccinia triticina): 45 µM
- Activity [1]: > 180 µM
- Activity [2]: > 180 µM
- Activity (Phytophthora infestans): > 180 µM
- IC50 [3]: 56 nM
- Activity (Plasmopara viticola): 45 µM

SMILES: COC(=O)CNC(=O)CCC/C=C\NC(=O)c1ccc(Cc2ccc(Br)cc2)cc1
- IC50 [3]: 17 nM
- Activity (Plasmopara viticola): 10 µM

SMILES: CCc1ccc(Cc2ccc(C(=O)N/C=C\CCCC(=O)NCC(=O)OC)cc2)cc1
- IC50 [3]: 16 nM

SMILES: CCCCCCOc1ccc(C(=O)N/C=C\CCCC(=O)NCC(=O)OC)cc1
- IC50 [3]: 21 nM
- Activity (Plasmopara viticola): > 100 µM

SMILES: CCc1ccc(Cc2ccc(Cn3c(=O)oc4ccc(NCC(=O)OC)cc43)cc2)cc1
- Activity (Bos taurus): inactive

SMILES: CCc1ccc(Oc2ccc(C(=O)NCCCCC(=O)NCC(=O)OC)cc2)cc1
- IC50 [3]: 400 nM

SMILES: CCc1ccc(Cc2ccc(Cn3c(=O)oc4ccc(OCC(=O)OC)cc43)cc2)cc1
- IC50 [3]: 45 nM

SMILES: CCc1ccc(Oc2ccc(C(=O)N[C@H]3C[C@H]3CCC(=O)NCC(=O)OC)cc2)cc1
- IC50 [3]: 900 nM

SMILES: COC(=O)CNC(=O)CCC/C=C\NC(=O)/C=C(C)/C=C/[C@H](C)[C@H](OC)[C@H](C)[C@H](/C=C/c1ccccc1)OC [CROCACIN D]
- Activity (Puccinia triticina): 9 µM
- Activity [1]: 45 µM
- Activity [2]: > 180 µM
- Activity (Phytophthora infestans): 45 µM
- IC50 [3]: 36 nM
- Activity (Plasmopara viticola): 25 µM

SMILES: CCc1ccc(Oc2ccc(C(=O)NCCOCC(=O)NCC(=O)OC)cc2)cc1
- IC50 [3]: 230 nM

SMILES: CCOc1ccc(Cc2ccc(C(=O)N/C=C\CCCC(=O)NCC(=O)OC)cc2)cc1
- IC50 [3]: 9 nM
- Activity (Plasmopara viticola): 25 µM

SMILES: COC(=O)CNC(=O)CCCc1ccccc1NC(=O)CCCCCCCCCc1ccccc1
- Activity (Bos taurus): inactive

SMILES: CCc1ccc(Oc2ccc(Cn3c(=O)oc4ccc(OCC(=O)OC)cc43)cc2)cc1
- IC50 [3]: 140 nM

SMILES: COC(=O)COc1ccc2oc(=O)n(Cc3ccc(Cc4ccc(I)cc4)cc3)c2c1
- IC50 [3]: 75 nM

SMILES: CO/C=C(/C(=O)OC)c1ccccc1Oc1cc(Oc2ccccc2C#N)ncn1 [AZOXYSTROBIN]
- Activity (Puccinia triticina): < 1.8 µM
- Activity [1]: < 1.8 µM
- Activity [2]: < 1.8 µM
- Activity (Phytophthora infestans): < 1.8 µM
- IC50 [3]: 120 nM
- Activity (Plasmopara viticola): < 1.8 µM

SMILES: C/C=C(C)/C=C/C=C/[C@H](OC)[C@@H](C)[C@@H](OC)[C@@H](C)CCc1oc2c(O)c(OC)cc(OC)c2c(=O)c1C [STIGMATELLIN]
- Activity (Puccinia triticina): > 180 µM
- Activity [1]: > 180 µM
- Activity [2]: > 180 µM
- Activity (Phytophthora infestans): > 180 µM
- IC50 [3]: 81 nM
- Activity (Plasmopara viticola): 180 µM

SMILES: COC(=O)CNC(=O)CCC/C=C\NC(=O)c1ccc(Cc2ccc(I)cc2)cc1
- IC50 [3]: 18 nM

SMILES: CCCCCCCCCCCCC(=O)N/C=C\CCCC(=O)NCC(=O)OC
- IC50 [3]: 24 nM
- Activity (Plasmopara viticola): > 100 µM
